Experiment [1] can be described thus: reducers of endogenous Her2 protein level, primary screen, SKBR3 breast tumor cells, AlphaScreen, ATP viability (AID 461).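 As to Her2 level: lower value means less Her2 protein in the cells.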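 As to viability: percent of carrier control wells set as 100% viability.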 As to conditions: 18-24 h, measured here: SKBR3 viability, ATP luminescence, at 10 µM.
The target of experiment [2] is Receptor tyrosine-protein kinase erbB-2 (Homo sapiens) (UniProt P04626). The description is as above. As to conditions: 18-24 h, at 10 µM, stronger effect = lower value.
The nature of experiment [3]: SK-BR-3 cell growth inhibitors, pilot screen, 24 h, human (AID 572;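 active = viability at or below 10% of carrier control in both of two separate runs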;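 also: compound exposure lasted between 18 and 24 h rather than exactly 24 h; 100% = carrier-treated control wells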). As to conditions: SK-BR-3 viability, CellTiter-Glo luminescence, at 10 µM, stronger effect = lower value.
The nature of experiment [4]: HUVEC growth inhibition – cell-based, human, primary screen (AID 575;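 active = viability at or below 30% in both replicate assays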;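 also: 100% = median of untreated cell wells with 0.1% DMSO on each plate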). The conditions noted are these: HUVEC proliferation, CellTiter-Glo luminescence, 72 h; at 10 µM; stronger effect = lower value. The essentials:
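Material: primary human umbilical vein endothelial cells / Schedule: 72 h exposure, 37 °C, 5% CO2, 30 min RT equilibration / Signal: ATP-based CellTiter-Glo luminescent read / Read-out basis: percent of median DMSO-control luminescence / Control set: 32 DMSO-only cell-control wells (high), 32 MePR drug-control wells (low) per plate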

Experiment [5] can be described thus: growth inhibitors of H69AR lung tumor, primary screen, human, duplicate replicates (AID 580;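 active = viability at or under a set limit in both replicates, limit being median viability minus 3 SD, cut at about 48% in these data, passing the limit was not always enough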;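 also: 100% = mean luminescence of untreated wells and 0% = no signal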). As to conditions: H69AR lung tumor cells viability, ATP luminescence, 72 h; at 10 µM; stronger effect = lower value.
The nature of experiment [6]: reversal of MRP1-mediated doxorubicin resistance, pilot screen, H69AR cells, doxorubicin co-treatment (AID 601;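 active = viability loss from added drug above about 55%, and viability with drug at most 40%, in both replicates, limit read from the data, passing the limit was not always enough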). As to conditions: CellTiter-Glo, 72 h, at 10 µM; for differential viability (reversal): stronger effect = higher value.
Experiment [7] in a line: 384-well plate pilot, post-Golgi transport modulator project, inhibition of yeast transport mutant growth (AID 636; in the data active = inhibition above about 31%). As to conditions: absorbance 615 nm, about 18 h, stronger effect = higher value.
A short description of experiment [8]: growth suppression of yeast trafficking mutant, preliminary HTS, modulators of trafficking downstream of Golgi apparatus project, 1536-format plate, OD 615 nm (AID 637; in the data active = inhibition above about 30%). As to conditions: yeast transport mutant growth, absorbance 615 nm, 18 h; stronger effect = higher value.
[9] abbreviates: H69AR cells + 2 uM doxorubicin, measured here: viability with 2 uM doxorubicin, stronger effect = lower value.
The mark [10] stands for this setting: H69AR cells, compound alone cytotoxicity.

SMILES strings stand for the structures. Calls of active or inactive are those of the source.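 The calls were made as follows, unless noted: active = Her2 level under about 52% in both replicate screens, with viability over 70% of control (limit read from the data); inconclusive = Her2 under the limit in one screen only, or viability under 70%; inactive = Her2 level above the set limit.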

Sequence of Receptor tyrosine-protein kinase erbB-2 (Homo sapiens) (P04626 whole entry, looked up): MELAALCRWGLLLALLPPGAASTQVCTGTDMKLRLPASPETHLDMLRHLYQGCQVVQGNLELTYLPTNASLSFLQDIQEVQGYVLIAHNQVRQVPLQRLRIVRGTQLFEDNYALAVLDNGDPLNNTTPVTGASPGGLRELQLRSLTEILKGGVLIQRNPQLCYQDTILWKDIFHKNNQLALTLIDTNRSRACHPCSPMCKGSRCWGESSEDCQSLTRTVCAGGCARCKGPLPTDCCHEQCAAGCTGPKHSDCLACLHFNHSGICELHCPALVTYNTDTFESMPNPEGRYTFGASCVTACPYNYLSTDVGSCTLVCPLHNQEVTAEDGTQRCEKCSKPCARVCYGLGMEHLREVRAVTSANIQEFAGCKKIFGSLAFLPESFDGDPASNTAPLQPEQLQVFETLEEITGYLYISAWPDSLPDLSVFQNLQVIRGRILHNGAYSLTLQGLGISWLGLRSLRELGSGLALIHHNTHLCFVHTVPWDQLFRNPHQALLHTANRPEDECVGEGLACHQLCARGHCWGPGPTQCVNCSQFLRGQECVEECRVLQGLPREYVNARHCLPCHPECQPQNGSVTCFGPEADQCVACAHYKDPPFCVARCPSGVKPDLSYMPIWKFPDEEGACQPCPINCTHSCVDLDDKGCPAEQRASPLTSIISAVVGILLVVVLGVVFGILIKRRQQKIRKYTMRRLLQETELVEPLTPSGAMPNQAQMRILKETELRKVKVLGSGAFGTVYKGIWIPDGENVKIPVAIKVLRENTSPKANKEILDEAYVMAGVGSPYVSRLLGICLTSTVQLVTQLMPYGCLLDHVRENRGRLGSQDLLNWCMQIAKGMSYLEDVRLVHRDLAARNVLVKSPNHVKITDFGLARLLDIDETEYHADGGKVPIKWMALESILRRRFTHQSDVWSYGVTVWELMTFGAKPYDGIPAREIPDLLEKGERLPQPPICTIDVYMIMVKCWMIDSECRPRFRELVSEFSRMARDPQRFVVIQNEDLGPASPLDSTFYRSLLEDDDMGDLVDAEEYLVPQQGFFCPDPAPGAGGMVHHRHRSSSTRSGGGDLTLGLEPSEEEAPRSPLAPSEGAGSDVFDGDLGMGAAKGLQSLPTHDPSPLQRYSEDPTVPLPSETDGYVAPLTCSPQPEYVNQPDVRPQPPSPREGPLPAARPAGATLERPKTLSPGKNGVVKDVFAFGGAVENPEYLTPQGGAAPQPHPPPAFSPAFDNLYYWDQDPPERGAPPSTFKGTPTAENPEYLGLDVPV

`CC(C)CNS(=O)(=O)c1ccc(OCC(=O)Nc2ccc3c(c2)OCO3)c(Cl)c1`: the viability in experiment [1] is 89.5%; in experiment [3], 89.5% (inactive); in experiment [4], 58.6% (inactive); in experiment [5] it was 66.7% (inactive); in experiment [6] (setting [9]), 69%; in experiment [6] (setting [10]) it was 66.7%. Besides, the Her2 level in experiment [2] was 66% (inactive). Moreover, the differential viability (reversal) in experiment [6] (H69AR cells + 2 uM doxorubicin) was -2.31% (inactive). Further, the inhibition in experiment [7] was -5.39% (inactive); in experiment [8], -0.67% (inactive).
On to `CCC(C)(C(=O)NC1CCCCC1)N(Cc1ccco1)C(=O)c1cnccn1` (stereo not given), for which the viability is 82% in experiment [1]; 82% (inactive) in experiment [3]; 88.7% (inactive) in experiment [4]; 97.5% (inactive) in experiment [5]; 89.2% in experiment [6] (setting [9]); 97.5% in experiment [6] (setting [10]). Besides, the Her2 level in experiment [2] was 98% (inactive). Moreover, in experiment [6] (H69AR cells + 2 uM doxorubicin), the differential viability (reversal) was 8.25% (inactive). The inhibition in experiment [7] was -0.78% (inactive); in experiment [8], -3.77% (inactive).
For `CCCCN(CCCC)C(=O)CN(C)S(=O)(=O)c1ccc2c(c1)n(C)c(=O)c(=O)n2C`, the viability was 99.5% in experiment [1]; 99.5% (inactive) in experiment [3]; 113% (inactive) in experiment [4]; 96.1% (inactive) in experiment [5]; 92.7% in experiment [6] (setting [9]); 96.1% in experiment [6] (setting [10]). Besides, the Her2 level in experiment [2] is 86% (inactive). The differential viability (reversal) in experiment [6] (H69AR cells + 2 uM doxorubicin) was 3.39% (inactive). In addition, the results for the inhibition in experiment [7] and in experiment [8] were -2.24% (inactive) and 2.38% (inactive), respectively.
Consider `CC(=O)NCCOc1cccc(OCCNC(C)=O)c1`, for which the viability is 94.5% in experiment [1]; 94.5% (inactive) in experiment [3]; 103% (inactive) in experiment [4]; 86.3% (inactive) in experiment [5]; 91.7% in experiment [6] (setting [9]); 86.3% in experiment [6] (setting [10]). For the same compound, the Her2 level in experiment [2] was 122% (inactive). Moreover, the differential viability (reversal) in experiment [6] (H69AR cells + 2 uM doxorubicin) was -5.34% (inactive). For the same compound, the inhibition in experiment [7] is 2.67% (inactive); in experiment [8] it was -3.17% (inactive).
Take `CCOC(=O)CSc1nc2cc(C(=O)NCc3ccco3)ccc2c(=O)n1C1CCCCC1`: the viability in experiment [1] is 112%; in experiment [3] it was 112% (inactive); in experiment [4], 91.7% (inactive); in experiment [5], 89.8% (inactive); in experiment [6] (setting [9]) it was 87.3%; in experiment [6] (setting [10]), 89.8%. In experiment [2], the Her2 level was 83.5% (inactive). In addition, the differential viability (reversal) in experiment [6] (H69AR cells + 2 uM doxorubicin) is 2.55% (inactive). Besides, the inhibition in experiment [7] was -4.53% (inactive); in experiment [8], 0.33% (inactive).
On to `CCOC(=O)N1CCN(C(=O)C2c3cc(OC)c(OC)cc3C(=O)N3CCc4ccccc4C23)CC1` (stereo not given), for which the viability is 116% in experiment [1]; 116% (inactive) in experiment [3]; 102% (inactive) in experiment [4]; 95.7% (inactive) in experiment [5]; 96.4% in experiment [6] (setting [9]); 95.7% in experiment [6] (setting [10]). For the same compound, the Her2 level in experiment [2] was 97% (inactive). Moreover, the differential viability (reversal) in experiment [6] (H69AR cells + 2 uM doxorubicin) is -0.775% (inactive). Also, the inhibition in experiment [7] is -6.4% (inactive); in experiment [8], 0.49% (inactive).
For the compound `COC(=O)C1=C(C)NC(=O)C1(NC(=O)CN1CCCC1=O)C(F)(F)F` (stereo not given), the viability in experiment [1] is 116%; in experiment [3], 116% (inactive); in experiment [4], 105% (inactive); in experiment [5], 101% (inactive); in experiment [6] (setting [9]), 98.3%; in experiment [6] (setting [10]), 101%. Also, in experiment [2], the Her2 level is 91% (inactive). Also, the differential viability (reversal) in experiment [6] (H69AR cells + 2 uM doxorubicin) is 3.15% (inactive). Besides, the inhibition in experiment [7] was -4.34% (inactive); in experiment [8], -6.03% (inactive).
For the compound `CC(C)Cn1c(=O)c(C2=NS(=O)(=O)c3ccccc3N2)c(O)c2ccccc21`, the viability in experiment [1] was 118%; in experiment [3], 118% (inactive); in experiment [4], 97% (inactive); in experiment [5] it was 98.1% (inactive); in experiment [6] (setting [9]), 99%; in experiment [6] (setting [10]), 98.1%. The Her2 level in experiment [2] is 86.5% (inactive). Moreover, the differential viability (reversal) in experiment [6] (H69AR cells + 2 uM doxorubicin) is -0.935% (inactive). Besides, the inhibition in experiment [7] was -2.21% (inactive); in experiment [8], 1.8% (inactive).
Take `O=C(CN1CCN(c2ncccn2)CC1)Nc1ccccc1-n1cccc1`: the viability is 102% in experiment [1]; 102% (inactive) in experiment [3]; 81.4% (inactive) in experiment [4]; 92.9% (inactive) in experiment [5]; 90.5% in experiment [6] (setting [9]); 92.9% in experiment [6] (setting [10]). Further, the Her2 level in experiment [2] was 79% (inactive). For the same compound, the differential viability (reversal) in experiment [6] (H69AR cells + 2 uM doxorubicin) was 2.44% (inactive). The results for the inhibition in experiment [7] and in experiment [8] were -1.43% (inactive) and -6.83% (inactive), respectively.
On to `Cc1cc(NCCN(C)C)n2nc(-c3cccs3)cc2n1`, for which the viability is 90% in experiment [1]; 90% (inactive) in experiment [3]; 102% (inactive) in experiment [4]; 92.6% (inactive) in experiment [5]; 82.1% in experiment [6] (setting [9]); 92.6% in experiment [6] (setting [10]). For the same compound, in experiment [2], the Her2 level was 107% (inactive). Further, in experiment [6] (H69AR cells + 2 uM doxorubicin), the differential viability (reversal) is 10.5% (inactive). Further, the inhibition was -4.8% (inactive) in experiment [7] and -2.62% (inactive) in experiment [8].
Regarding `Cc1nc2sc(C(c3ccco3)N3CCN(c4ccccc4F)CC3)c(O)n2n1` (stereo not given), the viability in experiment [1] is 97%; in experiment [3] it was 97% (inactive); in experiment [4] it was 101% (inactive); in experiment [5] it was 97.5% (inactive); in experiment [6] (setting [9]) it was 90.3%; in experiment [6] (setting [10]), 97.5%. The Her2 level in experiment [2] was 85% (inactive). In experiment [6] (H69AR cells + 2 uM doxorubicin), the differential viability (reversal) was 7.17% (inactive). The results for the inhibition in experiment [7] and in experiment [8] were -6.27% (inactive) and 0.95% (inactive), respectively.
`Cc1cc(NC(=O)C23CCC(C)(c4nc5cc(Cl)c(Cl)cc5nc42)C3(C)C)no1` (stereo not given): the viability in experiment [1] was 124%; in experiment [3] it was 124% (inactive); in experiment [4], 88.5% (inactive); in experiment [5], 91.6% (inactive); in experiment [6] (setting [9]), 77.1%; in experiment [6] (setting [10]), 91.6%. Also, the Her2 level in experiment [2] is 96.5% (inactive). In experiment [6] (H69AR cells + 2 uM doxorubicin), the differential viability (reversal) is 14.6% (inactive). In addition, the results for the inhibition in experiment [7] and in experiment [8] were -3.42% (inactive) and 6.29% (inactive), respectively.
`COc1ccc(OC)c(NC(=O)CSc2ncccc2C(=O)O)c1`: the viability in experiment [1] was 104%; in experiment [3] it was 104% (inactive); in experiment [4], 100% (inactive); in experiment [5], 104% (inactive); in experiment [6] (setting [9]), 96.4%; in experiment [6] (setting [10]), 104%. Also, the Her2 level in experiment [2] was 98% (inactive). For the same compound, the differential viability (reversal) in experiment [6] (H69AR cells + 2 uM doxorubicin) is 7.42% (inactive). In addition, the inhibition in experiment [7] was -3.29% (inactive); in experiment [8], -3.45% (inactive).
For `Cc1nnc(N2C(=O)c3oc4ccccc4c(=O)c3C2c2ccco2)s1` (stereo not given), the viability in experiment [1] is 93%; in experiment [3], 93% (inactive); in experiment [4] it was 115% (inactive); in experiment [5], 95.2% (inactive); in experiment [6] (setting [9]), 85.6%; in experiment [6] (setting [10]), 95.2%. The Her2 level in experiment [2] was 99.5% (inactive). Further, the differential viability (reversal) in experiment [6] (H69AR cells + 2 uM doxorubicin) is 9.59% (inactive). In addition, the inhibition was -1.54% (inactive) in experiment [7] and 0.83% (inactive) in experiment [8].
`CCOC(=O)Nc1ccc(OC)cc1S(=O)(=O)N1CCCCC1`: the viability in experiment [1] was 88.5%; in experiment [3], 88.5% (inactive); in experiment [4] it was 112% (inactive); in experiment [5], 99% (inactive); in experiment [6] (setting [9]), 81.3%; in experiment [6] (setting [10]), 99%. For the same compound, the Her2 level in experiment [2] was 93% (inactive). Further, the differential viability (reversal) in experiment [6] (H69AR cells + 2 uM doxorubicin) is 17.7% (inactive). Also, the values for the inhibition in experiment [7] and in experiment [8] were -1.84% (inactive) and -1.8% (inactive), respectively.

These data come from PubChem BioAssay.
